In ChEMBL document CHEMBL4004832, “Synthesis, surfactant properties and antimicrobial activities of methyl glycopyranoside ethers” (2017):
Values after ≈ are worked out from the molar mass of the structure shown.

Key:
[1] = Surfactant property of the compound in aqueous solution assessed as critical micelle concentration or minimal hydrotropic concentration
Summary of the method: (§1)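 Surface tension of aqueous solutions was measured by a rod method based on the Wilhelmy plate. Water was progressively concentrated with a stock surfactant solution at constant volume. At each concentration, readings continued until stable (SD of the last 5 values 0.2 mN/m). MHC or CMC and the plateau γsat were taken from the tension vs concentration curves.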

[2] = Surfactant property of the compound in water assessed as critical micelle concentration or minimal hydrotropic concentration by platinum rod based tensiometric method; summary of the method: as §1
Escherichia coli = assay: Antibacterial activity against Escherichia coli ATCC 8739 after 18 hrs by broth microdilution assay; format: functional; settings: ATCC 8739, 18 h
Pseudomonas aeruginosa = assay: Antibacterial activity against Pseudomonas aeruginosa ATCC 27853 after 18 hrs by broth microdilution assay; format: functional; settings: ATCC 27853, 18 h
Listeria monocytogenes [3] = assay: Antibacterial activity against Listeria monocytogenes CIP 103575 after 18 hrs by broth microdilution assay; format: functional; settings: CIP 103575, 18 h
Summary of the method: (§2)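 Broth MIC testing on Gram-positive strains followed CLSI M100-S17 recommendations. […] Values are in mmol/L. Amoxicillin was the control for Listeria and Enterococcus strains and oxacillin for S. aureus strains.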

Staphylococcus aureus [4] = assay: Antibacterial activity against Staphylococcus aureus ATCC 29213 after 18 hrs by broth microdilution assay; format: functional; settings: ATCC 29213, 18 h; summary of the method: as §2
Enterococcus faecalis [5] = assay: Antibacterial activity against Enterococcus faecalis ATCC 29212 after 18 hrs by broth microdilution assay; format: functional; settings: ATCC 29212, 18 h; summary of the method: as §2
Listeria monocytogenes [6] = assay: Bactericidal activity against Listeria monocytogenes CIP 103575 after 18 hrs by broth microdilution assay; format: functional
Summary of the method: (§3)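 MBC is the lowest concentration giving at least 99.9% reduction of the initial inoculum. Values are in mmol/L.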

Staphylococcus aureus [7] = assay: Bactericidal activity against Staphylococcus aureus ATCC 29213 after 18 hrs by broth microdilution assay; format: functional; summary of the method: as §3
Enterococcus faecalis [8] = assay: Bactericidal activity against Enterococcus faecalis ATCC 29212 after 18 hrs by broth microdilution assay; format: functional; summary of the method: as §3
Listeria monocytogenes [9] = assay: Antibacterial activity against Listeria monocytogenes isolate 015189074801 after 18 hrs by broth microdilution assay; format: functional; settings: isolate 015189074801, 18 h; summary of the method: as §2
Listeria monocytogenes [10] = assay: Antibacterial activity against Listeria monocytogenes isolate 015170199001 after 18 hrs by broth microdilution assay; format: functional; settings: isolate 015170199001, 18 h; summary of the method: as §2
Listeria monocytogenes [11] = assay: Antibacterial activity against Listeria monocytogenes isolate 015181840701 after 18 hrs by broth microdilution assay; format: functional; settings: isolate 015181840701, 18 h; summary of the method: as §2
Enterococcus faecalis [12] = assay: Antibacterial activity against Enterococcus faecalis isolate 015206179901 after 18 hrs by broth microdilution assay; format: functional; settings: isolate 015206179901, 18 h; summary of the method: as §2
Enterococcus faecium [13] = assay: Antibacterial activity against Enterococcus faecium CIP 103510 after 18 hrs by broth microdilution assay; format: functional; settings: CIP 103510, 18 h
Summary of the method: (§4)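 Enterococcus faecium strains (reference, clinical isolates, VanA isolate) tested by MIC following CLSI recommendations (M100-S17), with amoxicillin as control. […] Values are expressed in mmol/L.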

Enterococcus faecium [14] = assay: Antibacterial activity against […] Enterococcus faecium isolate 0151850763 after 18 hrs by broth microdilution assay; format: functional; settings: isolate 0151850763, 18 h; summary of the method: as §4
Enterococcus faecium [15] = assay: Antibacterial activity against Enterococcus faecium isolate 015205731401 after 18 hrs by broth microdilution assay; format: functional; settings: isolate 015205731401, 18 h; summary of the method: as §2
Enterococcus faecium [16] = assay: Antibacterial activity against Enterococcus faecium isolate 015205261801 after 18 hrs by broth microdilution assay; format: functional; settings: isolate 015205261801, 18 h; summary of the method: as §4
Staphylococcus aureus [17] = assay: Antibacterial activity against Staphylococcus aureus ATCC 25923 after 18 hrs by broth microdilution assay; format: functional; settings: ATCC 25923, 18 h
Summary of the method: (§5)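 Staphylococcus aureus reference strains and methicillin- and daptomycin-resistant isolates tested by MIC according to CLSI guidance (M100-S17), with oxacillin as control. The endpoint is the lowest concentration with no growth in all replicates versus a negative control at 18 h. Values are reported in mmol/L.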

Staphylococcus aureus [18] = assay: Antibacterial activity against methicillin-resistant Staphylococcus aureus LAC USA300 after 18 hrs by broth microdilution assay; format: functional; summary of the method: as §5
Staphylococcus aureus [19] = assay: Antibacterial activity against methicillin-resistant Staphylococcus aureus Mu3 after 18 hrs by broth microdilution assay; format: functional; settings: Mu3, 18 h; summary of the method: as §5
Staphylococcus aureus [20] = assay: Antibacterial activity against methicillin-resistant Staphylococcus aureus isolate HT 2004-0012 after 18 hrs by broth microdilution assay; format: functional; settings: isolate HT 2004-0012, 18 h; summary of the method: as §5
Staphylococcus aureus [21] = assay: Antibacterial activity against methicillin-resistant Staphylococcus aureus isolate LY 1999-0053 after 18 hrs by broth microdilution assay; format: functional; settings: isolate LY 1999-0053, 18 h; summary of the method: as §5
Staphylococcus aureus [22] = assay: Antibacterial activity against methicillin-resistant Staphylococcus aureus isolate HT 2002-0417 after 18 hrs by broth microdilution assay; format: functional; settings: isolate HT 2002-0417, 18 h; summary of the method: as §5
Staphylococcus aureus [23] = assay: Antibacterial activity against methicillin-resistant Staphylococcus aureus isolate HT 2006-1004 after 18 hrs by broth microdilution assay; format: functional; settings: isolate HT 2006-1004, 18 h; summary of the method: as §5
Staphylococcus aureus [24] = assay: Antibacterial activity against daptomycin-resistant Staphylococcus aureus isolate ST 2015-0188 after 18 hrs by broth microdilution assay; format: functional; settings: isolate ST 2015-0188, 18 h; summary of the method: as §5
Staphylococcus aureus [25] = assay: Antibacterial activity against daptomycin-resistant Staphylococcus aureus isolate ST 2014-1288 after 18 hrs by broth microdilution assay; format: functional; settings: isolate ST 2014-1288, 18 h; summary of the method: as §5
Staphylococcus aureus [26] = assay: Antibacterial activity against daptomycin-resistant Staphylococcus aureus isolate ST 2015-0989 after 18 hrs by broth microdilution assay; format: functional; settings: isolate ST 2015-0989, 18 h; summary of the method: as §5

CCCCCCCCCCCCO[C@H]1O[C@H](CO)C(O[C@H]2O[C@H](CO)[C@@H](O)[C@H](O)[C@H]2O)[C@H](O)[C@H]1O (single isomer, unassigned) gave a CMC [1] of 0.15 mmol/L.
Compound CCCC[C@@H]1OC[C@H]2O[C@H](OC)[C@H](O)[C@@H](O)[C@@H]2O1 has a CMC [2] of 82 mmol/L, an MIC (Escherichia coli) greater than 4000 µM and an MIC (Pseudomonas aeruginosa) greater than 4000 µM. The MIC (Listeria monocytogenes [3]) was greater than 4000 µM, the MIC (Staphylococcus aureus [4]) was greater than 4000 µM and the MIC (Enterococcus faecalis [5]) was greater than 4000 µM.
For CCCCCCCCCCOC[C@H]1O[C@H](OC)[C@H](O)[C@@H](O)[C@@H]1O, the CMC [2] was 0.277 mmol/L, the MIC (Listeria monocytogenes [3]) was 500 µM (≈ 167 µg/mL) and the “MBC<=99.9” value (Listeria monocytogenes [6]) was 500 µM (≈ 167 µg/mL). For the same compound, the MIC (Staphylococcus aureus [4]) was 2000 µM (≈ 669 µg/mL), the “MBC<=99.9” value (Staphylococcus aureus [7]) was 2000 µM (≈ 669 µg/mL) and the MIC (Enterococcus faecalis [5]) was 500 µM (≈ 167 µg/mL). For the same compound, the “MBC<=99.9” value (Enterococcus faecalis [8]) was 500 µM (≈ 167 µg/mL).
CCCCCCCCCCCCO[C@H]1[C@H](OC)O[C@@H](C)[C@H](O)[C@H]1O gave an MIC (Listeria monocytogenes [3]) of 90 µM (≈ 31.2 µg/mL), an MIC (Staphylococcus aureus [4]) of 50 µM (≈ 17.3 µg/mL) and an MIC (Enterococcus faecalis [5]) of 50 µM (≈ 17.3 µg/mL). The MIC (Listeria monocytogenes [9]) was 90 µM (≈ 31.2 µg/mL), the MIC (Listeria monocytogenes [10]) was 90 µM (≈ 31.2 µg/mL) and the MIC (Listeria monocytogenes [11]) was 90 µM (≈ 31.2 µg/mL). For the same compound, the MIC (Enterococcus faecalis [12]) was 50 µM (≈ 17.3 µg/mL), the MIC (Enterococcus faecium [13]) was 50 µM (≈ 17.3 µg/mL) and the MIC (Enterococcus faecium [14]) was 50 µM (≈ 17.3 µg/mL). It also gave an MIC (Enterococcus faecium [15]) of 20 µM (≈ 6.93 µg/mL), an MIC (Enterococcus faecium [16]) of 50 µM (≈ 17.3 µg/mL) and an MIC (Staphylococcus aureus [17]) of 90 µM (≈ 31.2 µg/mL). The MIC (Staphylococcus aureus [18]) was 90 µM (≈ 31.2 µg/mL), the MIC (Staphylococcus aureus [19]) was 180 µM (≈ 62.4 µg/mL) and the MIC (Staphylococcus aureus [20]) was 50 µM (≈ 17.3 µg/mL). The MIC (Staphylococcus aureus [21]) was 90 µM (≈ 31.2 µg/mL), the MIC (Staphylococcus aureus [22]) was 90 µM (≈ 31.2 µg/mL) and the MIC (Staphylococcus aureus [23]) was 90 µM (≈ 31.2 µg/mL). It also gave an MIC (Staphylococcus aureus [24]) of 180 µM (≈ 62.4 µg/mL), an MIC (Staphylococcus aureus [25]) of 90 µM (≈ 31.2 µg/mL) and an MIC (Staphylococcus aureus [26]) of 180 µM (≈ 62.4 µg/mL).
For CCCCCCCCCCCCOC[C@H]1OC(O)[C@H](O)[C@@H](O)[C@@H]1O (some centres not stated), the CMC [1] was 0.5 mmol/L.
For CCCCCCC[C@@H]1OC[C@H]2O[C@H](OC)[C@H](O)[C@@H](O)[C@@H]2O1, the CMC [2] was 2.5 mmol/L, the MIC (Escherichia coli) was greater than 4000 µM and the MIC (Pseudomonas aeruginosa) was greater than 4000 µM. The MIC (Listeria monocytogenes [3]) was 2000 µM (≈ 609 µg/mL), the MIC (Staphylococcus aureus [4]) was greater than 4000 µM and the MIC (Enterococcus faecalis [5]) was greater than 4000 µM.
Cc1onc(-c2ccccc2)c1C(=O)N[C@@H]1C(=O)N2[C@@H]1SC(C)(C)[C@@H]2C(=O)O [OXACILLIN] showed an MIC (Staphylococcus aureus [4]) of 1 µM (≈ 0.401 µg/mL), an MIC (Staphylococcus aureus [17]) of 50 µM (≈ 20.1 µg/mL) and an MIC (Staphylococcus aureus [18]) of 160 µM (≈ 64.2 µg/mL). It also gave an MIC (Staphylococcus aureus [19]) of 640 µM (≈ 257 µg/mL), an MIC (Staphylococcus aureus [20]) of 80 µM (≈ 32.1 µg/mL) and an MIC (Staphylococcus aureus [21]) of 160 µM (≈ 64.2 µg/mL). It also gave an MIC (Staphylococcus aureus [22]) of 160 µM (≈ 64.2 µg/mL), an MIC (Staphylococcus aureus [23]) of 320 µM (≈ 128 µg/mL) and an MIC (Staphylococcus aureus [24]) of 160 µM (≈ 64.2 µg/mL). It also gave an MIC (Staphylococcus aureus [25]) of 160 µM (≈ 64.2 µg/mL) and an MIC (Staphylococcus aureus [26]) of 320 µM (≈ 128 µg/mL).
In the case of CCCCCCCCCCCC(=O)OC[C@H]1O[C@H](O[C@]2(CO)O[C@H](CO)[C@@H](O)[C@@H]2O)[C@H](O)[C@@H](O)[C@@H]1O, the CMC [1] is reported as 0.25 mmol/L.
Work on CCCCCCCCCCCCO[C@@H]1O[C@H](CO)[C@@H](O)[C@H](O)[C@H]1O yielded a CMC [1] of 0.19 mmol/L.
CCCCCOC[C@H]1O[C@H](OC)[C@H](O)[C@@H](O)[C@@H]1O gave a CMC [2] of 35 mmol/L, an MIC (Escherichia coli) greater than 4000 µM and an MIC (Pseudomonas aeruginosa) greater than 4000 µM. It also gave an MIC (Listeria monocytogenes [3]) greater than 4000 µM, an MIC (Staphylococcus aureus [4]) greater than 4000 µM and an MIC (Enterococcus faecalis [5]) greater than 4000 µM.
Compound CC1(C)S[C@@H]2[C@H](NC(=O)[C@H](N)c3ccc(O)cc3)C(=O)N2[C@H]1C(=O)O [AMOXICILLIN] has an MIC (Listeria monocytogenes [3]) of 2 µM (≈ 0.731 µg/mL), an MIC (Enterococcus faecalis [5]) of 2 µM (≈ 0.731 µg/mL) and an MIC (Listeria monocytogenes [9]) of 2 µM (≈ 0.731 µg/mL). The MIC (Listeria monocytogenes [10]) was 4 µM (≈ 1.46 µg/mL), the MIC (Listeria monocytogenes [11]) was 2 µM (≈ 0.731 µg/mL) and the MIC (Enterococcus faecalis [12]) was 2 µM (≈ 0.731 µg/mL). For the same compound, the MIC (Enterococcus faecium [13]) was 60 µM (≈ 21.9 µg/mL), the MIC (Enterococcus faecium [14]) was 500 µM (≈ 183 µg/mL) and the MIC (Enterococcus faecium [15]) was 250 µM (≈ 91.4 µg/mL). For the same compound, the MIC (Enterococcus faecium [16]) was 250 µM (≈ 91.4 µg/mL).
In the case of CCCCCCCCOC[C@H]1O[C@H](OC)[C@H](O)[C@@H](O)[C@@H]1O, the CMC [2] is reported as 0.434 mmol/L, the MIC (Escherichia coli) is reported as greater than 4000 µM and the MIC (Pseudomonas aeruginosa) is reported as greater than 4000 µM. The MIC (Listeria monocytogenes [3]) was 2000 µM (≈ 613 µg/mL), the MIC (Staphylococcus aureus [4]) was 2000 µM (≈ 613 µg/mL) and the MIC (Enterococcus faecalis [5]) was greater than 4000 µM.
